The source of these data is ChEMBL document CHEMBL4613231 (Bioorg Med Chem, 2020).

Data set [1] has as its target T1, Tyrosyl-DNA phosphodiesterase 1 (Homo sapiens, UniProt Q9NUW8). The data set can be described thus: Inhibition of TDP1 (unknown origin) using 5'-(5,6 FAM-AAC GTC AGG GTC TTC C- BHQ1)-3' as substrate measured for every 1 min by fluorescence based assay. Summed up:
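TDP1 buffer (50 mM Tris-HCl pH 8.0, 50 mM NaCl, 7 mM β-mercaptoethanol) with FAM/BHQ1 quenched biosensor at 50 nM final and inhibitor over a concentration range. Started by adding TDP1 (1.5 nM), 26 °C, fluorescence (Ex485/Em520) read every 1 min. Linear-phase slope compared with DMSO control, IC50 taken from concentration-response curves, at least three independent experiments.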

The test system of data set [2] is WI-38. The data set is described as follows: Cytotoxicity against human WI38 cells at 1 uM after 72 hrs in presence of topotecan by MTT assay. It is filed as cell-based. The following applies: wi-38, 72 h.
A short description of data set [3]: (§1) Cytotoxicity against human WI38 cells assessed as reduction in cell viability after 72 hrs by MTT assay. It is filed as cell-based, WI-38. The following applies: WI-38 cells. Summed up: (§2)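 Cells plated at ~2000 per well, grown 24h at 37 °C in IMDM (5% CO2), then exposed to compounds at 1, 5, 20 and 100 µM for 72h. Viable cells quantified by colorimetric MTT test; CC50 taken as mean of three independent experiments.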
(Tetrazolium assays rely on reduction of a dye to a coloured formazan, in cell work by metabolically active cells.)

Data set [4] can be described thus: (§3) Cytotoxicity against human T98G cells assessed as reduction in cell viability after 72 hrs by MTT assay. It is filed as cell-based. The following applies: T98G cells. An outline of the steps: as §2
Data set [5] can be described thus: (§4) Cytotoxicity against human MCF7 cells assessed as reduction in cell viability after 72 hrs by MTT assay. The class given is cell-based. The following applies: MCF7 cells. Summed up:
as §2

Data set [6] relates to T98G. The data set is described as follows: Cytotoxicity against human T98G cells at 1 uM after 72 hrs in presence of topotecan by MTT assay. It is filed as cell-based.
Data set [7] addresses T1, Tyrosyl-DNA phosphodiesterase 1. The data set can be described thus: Inhibition of TDP1 (unknown origin) using 5'-(5,6 FAM-AAC GTC AGG GTC TTC C- BHQ1)-3' as substrate measured after 20 mins by gel-based assay. An outline of the steps:
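Reaction (200 μL) in TDP1 buffer (50 mM Tris-HCl pH 8.0, 50 mM NaCl, 7 mM β-mercaptoethanol) with FAM/BHQ1 biosensor oligo at 50 nM final and inhibitor at various concentrations. Started with TDP1 at 1.5 nM final, run 20 min at room temperature, stopped with loading buffer. Products separated by denaturing PAGE, scanned and quantified, and IC50 derived.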

Data set [8] concerns WI-38. The data set is described as §1. It is filed as cell-based. The following applies: wi-38, 72 h. An outline of the steps: as §2
Data set [9] deals with T98G. Described as §3. It is filed as cell-based. The following applies: t98g, 72 h. Summed up: as §2
For the next data set, the system named is MCF7. The data set is described as §4. The class given is cell-based. The following applies: mcf7, 72 h. An outline of the steps:
as §2

For a further data set, the system named is A549. The data set is described as follows: Cytotoxicity against human A549 cells assessed as reduction in cell viability after 72 hrs by MTT assay. It is filed as cell-based. The following applies: a549, 72 h. Summed up:
as §2

T1 sequence (Q9NUW8 whole entry): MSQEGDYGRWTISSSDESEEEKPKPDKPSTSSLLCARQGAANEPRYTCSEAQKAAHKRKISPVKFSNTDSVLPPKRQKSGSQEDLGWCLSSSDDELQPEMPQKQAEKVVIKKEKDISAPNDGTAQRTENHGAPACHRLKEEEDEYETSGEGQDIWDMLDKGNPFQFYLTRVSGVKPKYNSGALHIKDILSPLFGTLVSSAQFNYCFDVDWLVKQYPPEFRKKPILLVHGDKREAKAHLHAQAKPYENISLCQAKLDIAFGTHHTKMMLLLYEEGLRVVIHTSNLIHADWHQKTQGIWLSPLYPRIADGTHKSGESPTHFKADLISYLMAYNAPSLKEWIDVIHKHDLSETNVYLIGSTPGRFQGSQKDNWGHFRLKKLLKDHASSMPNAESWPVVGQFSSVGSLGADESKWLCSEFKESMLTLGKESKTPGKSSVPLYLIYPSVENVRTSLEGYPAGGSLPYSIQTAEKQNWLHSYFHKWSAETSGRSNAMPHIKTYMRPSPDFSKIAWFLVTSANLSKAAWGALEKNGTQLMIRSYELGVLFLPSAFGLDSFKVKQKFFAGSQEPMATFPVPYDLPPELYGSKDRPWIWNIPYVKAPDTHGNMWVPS

One may read the IC50 as the concentration needed to halve the response being measured. Read a low IC50 as higher potency. Compound `CCCc1cc(=O)oc2c(C)c(OCC(=O)NC(Cc3c[nH]c4ccc(O)cc34)C(=O)O)ccc12` (configuration not stated) registered a half-inhibitory concentration (IC50) in data set [1] of 5600 nM.

The CC50 is the concentration that lowers cell viability or growth by half. As to `COc1cccc2cc(-c3cc(=O)oc4c(C)c(OCc5ccc(Cl)cc5)ccc34)c(=O)oc12`, the Activity entry in the data set on WI-38 [2] and in the data set with T98G [6] was “Toxic” each time. Moreover, the results for the CC50 at 72 h in data set [3], in data set [4] and in [5] were 60 µM, 16 µM and 17 µM, respectively. In [1], this compound displayed an IC50 of 360 nM.

In data set [1], `COc1cccc2cc(-c3cc(=O)oc4cc(OCC(C)=O)ccc34)c(=O)oc12` showed an IC50 of 7600 nM.

Take `Cc1c(CCC(=O)N[C@@H](CSCc2ccccc2)C(=O)O)c(=O)oc2cc3oc4c(c3cc12)CCCC4`: inhibition in data set [1] was half-maximal at 15400 nM (IC50).

In [1], `Cc1c(Cc2ccccc2)c(=O)oc2cc(OCC(=O)N[C@@H](CSCc3ccccc3)C(=O)O)ccc12` gave an IC50 of 3500 nM.

As for `Cc1oc2c(C)c3oc(=O)c(CC(=O)NCC(=O)O)c(C)c3cc2c1-c1ccccc1`, the IC50 in data set [1] is over 100000 nM.

In data set [1], `O=C(NCCC1=CCCCC1)c1cc2c([nH]c3ccccc32)c(-c2ccc3c(c2)OCO3)n1` came in with an IC50 of 1300 nM.

As for `O=C(NCCc1c[nH]c2ccccc12)c1cc2c([nH]c3ccccc32)c(-c2ccc3c(c2)OCO3)n1`, it took 980 nM to reach half-maximal inhibition in [1] (IC50).

Turning to `Cc1c(CC(=O)NC(Cc2ccc(Cl)cc2)C(=O)O)c(=O)oc2c(C)c3occ(-c4ccc(F)cc4)c3cc12` (configuration not stated), half-maximal inhibition in data set [1] (IC50) was put at 850 nM.

For the compound `Cc1c(CC(=O)N[C@@H](CSCc2ccccc2)C(=O)O)c(=O)oc2c(C)c3occ(-c4ccc(F)cc4)c3cc12`, the IC50 amounted to 1750 nM in data set [7] and 1060 nM in data set [1]. Further, the CC50 at 72 h was 66 µM in data set [4] and 80 µM in data set [5].

`COc1ccc(-c2cc(=O)oc3cc(OCC(=O)N[C@H](C(=O)O)c4ccccc4)ccc23)cc1` gave an IC50 in data set [1] of 12900 nM.

As to `CC(C)OCCCNC(=O)c1cc2c([nH]c3ccccc32)c(-c2ccc3c(c2)OCO3)n1`, the IC50 in [1] stood at 3100 nM.

In [1], `O=C(COc1cc2oc(=O)cc(-c3ccccc3)c2cc1Cl)NC[C@H]1CC[C@H](C(=O)O)CC1` showed an IC50 of over 100000 nM.

As to `CC(C)C[C@H](N)C(=O)N1CCC(C(=O)N[C@@H](Cc2ccccc2)C(=O)NCc2ccccc2F)CC1`, the IC50 in data set [1] was over 100000 nM.

Take `O=c1cc(-c2cc3ccccc3oc2=O)c2ccc(OCc3cccc4ccccc34)cc2o1`: the IC50 in [1] was 270 nM.

Take `O=c1cc(-c2cc3ccccc3oc2=O)c2ccc(OCc3ccccc3Cl)cc2o1`: the CC50 at 72 h in data set [4] was 16 µM. The same compound returned an IC50 in data set [1] of 280 nM.

For `O=c1cc(-c2cc3ccccc3oc2=O)c2ccc(OCc3c(Cl)cccc3Cl)cc2o1`, the Activity result is on record as “Toxic” in the data set on WI-38 [2]; “Non-Toxic” with WI-38 [8]; “Non-Toxic” with T98G [9]; “Non-Toxic” with MCF7; “Toxic” in the data set on T98G [6]; “Non-Toxic” with A549. Besides, it took 99 nM to reach half-maximal inhibition in data set [1] (IC50).
